From PubChem BioAssay
PDI inh = inhibitors of human PDI, primary screen, biochemical, turbidity, single point, plate reader; PDI insulin aggregation turbidity, A650, 90 min; inhibition, % at 10 µM; 0.052% of 350,000 active; AID 588391, 2011;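 active = mean inhibition across replicates of 30% or more, whatever share of single replicates reach that level; inconclusive = mean inhibition below 30% while every single replicate reaches 30%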
AF4-AF9 inh = inhibitors of AF4 peptide binding to AF9, primary screen, biochemical, AlphaScreen, biotin-AF4 peptide, FLAG-AF9, single point | Protein AF-9 (Homo sapiens), P42568 | inhibition, % at 10 µM | 0.47% of 350,000 active | AID 651704, 2012;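 active = every replicate reaching a set inhibition limit, whatever the replicate mean, cut at about 25% in these data; inconclusive = mean inhibition reaches that limit but some replicates miss it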;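 also: 0% = plate neutral control median and 100% = total signal loss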
Target sequence (P42568 whole entry, looked up): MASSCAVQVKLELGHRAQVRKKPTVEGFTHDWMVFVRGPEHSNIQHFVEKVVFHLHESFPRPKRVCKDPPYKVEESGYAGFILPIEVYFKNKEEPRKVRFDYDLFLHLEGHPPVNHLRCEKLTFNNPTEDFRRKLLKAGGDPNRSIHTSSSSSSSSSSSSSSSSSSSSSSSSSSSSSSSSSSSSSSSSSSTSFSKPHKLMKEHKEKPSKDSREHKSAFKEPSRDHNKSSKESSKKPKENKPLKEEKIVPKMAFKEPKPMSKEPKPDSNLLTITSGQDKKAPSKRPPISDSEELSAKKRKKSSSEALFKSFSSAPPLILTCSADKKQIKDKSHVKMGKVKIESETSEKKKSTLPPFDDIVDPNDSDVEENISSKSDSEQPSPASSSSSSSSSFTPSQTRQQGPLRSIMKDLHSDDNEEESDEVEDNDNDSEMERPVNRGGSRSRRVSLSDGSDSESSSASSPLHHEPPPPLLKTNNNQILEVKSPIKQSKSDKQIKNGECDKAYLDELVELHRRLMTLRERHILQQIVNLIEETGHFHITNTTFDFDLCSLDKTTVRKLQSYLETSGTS
FGF22 binding = binders of human FGF22 protein, primary screen, FGF22 synaptogenesis inhibitor project, biophysical, thermal shift, single point; Fibroblast growth factor 22 (Homo sapiens), Q9HCT0; activity (Tm shift, normalised), % at 9.99 µM; recombinant FGF22 thermal shift, SYPRO orange fluorescence; percent of sucrose octasulfate shift, DMSO zero; 1.5% of 340,000 active;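 active = mean Tm shift, scaled 0 neutral to 100 positive control, at about 1.3% or above, every replicate too, limit read from the data; inconclusive = no clear call, values can overlap the other calls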
ARNT TACC3 PPI = disruptors of ARNT/TACC3 protein interaction, primary screen, biochemical, AlphaScreen, single concentration; 0.66% of 390,000 active; inhibition, % at 9.99 µM; AID 623870, 2012; AlphaScreen His-ARNT PAS-B/GST-TACC3 binding, luminescence; TACC3 fragment carries E629A point mutation;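 active = mean inhibition of replicates at least 50% and at least half of replicates each reaching 50%; inconclusive = half or more replicates reach 50% but mean below 50%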;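 also: 0% = complete ARNT plus TACC3 wells and 100% = ARNT alone without TACC3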
ERp5 inh = inhibitors of ERp5-driven insulin aggregation, primary screen, biochemical, turbidity, absorbance 650 nm, single point; Protein disulfide-isomerase A6 (Homo sapiens), Q15084; 0.05% of 350,000 active; inhibition, % at 9.99 µM; 90 min;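 active = mean replicate inhibition above about 25%, with every replicate also reaching it, limit read from the data, passing the limit was not always enough; inconclusive = only one of those two criteria met; inactive = neither criterion met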
FN deposit inh = inhibitors of fibronectin matrix deposition, primary screen, AH1F cells, Alexa488-fibronectin fluorescence, plate reader | AH1F fibroblasts, overnight | inhibition, % at 12.6 µM | 0.086% of 350,000 active;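 active = mean inhibition across replicates of 30% or more, regardless of how many single replicates reach that level; inconclusive = mean under 30% yet at least half of replicates reach 30%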;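 also: positive control wells lacked labelled fibronectin entirely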
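Material: AH1F fibroblasts assembling fluorescent fibronectin matrix; amount: 10000 AH1F cells/well; medium: DMEM, 2% serum; reagent: Alexa488-fibronectin, 24 nM final in well; dosing: single compound dose, delivered by pin transfer; incubation: 1 h adhesion, overnight exposure; detection: fluorescence after three HBSS washes, excitation 485 nm, emission 525 nm; measure: fibronectin deposition inhibition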
An asterisk follows results filed as active; ? = inconclusive; · = no result given. Sampled rows, rich in hits. Any-hit rate of the full collection: about 2.1%.

SMILES	PDI inh	AF4-AF9 inh	FGF22 binding	ARNT TACC3 PPI	ERp5 inh	FN deposit inh
O=C(COC(=O)c1cc(Br)ccc1Cl)NC(=O)NCc1ccccc1	-12.8	-1.0	44.0*	-3.4	-4.5	-12.2
COc1ccc(NC(=O)Nc2cccc3c2O[C@H](CN(C)Cc2ccccc2)[C@H](C)CN([C@H](C)CO)C3=O)cc1	·	0.1	-0.2	-2.6	-0.6	·
COc1ccc(/C=N/NC(=O)CNc2ccc(Br)cc2)c(C(=O)O)c1OC	-1.0	-9.9	44.0*	-3.9	-8.2	-22.4
O=C(COc1ccccc1Br)Nc1ccccc1C(F)(F)F	-8.5	-8.2	43.0*	3.7	2.8	-10.9
O=C(NCCc1ccccc1)c1c(F)cccc1F	16.0	-0.7	43.0*	-3.4	5.5	-1.8
CC1(C)OC2CC3C4CCC5=CC(=O)CCC5(C)C4(F)C(O)CC3(C)C2(C(=O)CO)O1 (centres undefined)	3.7	1.5	43.7*	-17.1	2.5	-6.3
O=C(Nc1ccc(Cl)cc1F)C1CC1c1ccccc1 (centres undefined)	-4.4	-1.6	0.1	-3.2	-1.3	-6.5
C/C=C/c1ccc([C@H]2[C@@H](CO)N(CC3CCOCC3)C23CN(S(=O)(=O)CC)C3)cc1	·	0.9	-0.8	·	1.1	·
COc1ccccc1CC(=O)c1ccccc1OC	-0.2	0.0	43.5*	1.7	3.8	1.8
CSc1nsc2nc(=O)c(/C=C3\C=Nc4ccccc43)c(N)n12	5.3	2.2	1.5*	-2.0	5.6	3.0
COc1ccc2c(c1OC)C(=O)N(c1ccc(O)cc1)C2=O	2.9	-1.4	43.2*	-1.6	-0.4	6.9
CC1(C)O[C@@H]2C[C@H]3[C@@H]4CCC5=CC(=O)C=C[C@]5(C)[C@@]4(F)[C@@H](O)C[C@]3(C)[C@]2(C(=O)CO)O1	-8.2	0.3	0.1	-4.1	1.5	-2.3
CC(=O)c1cccc(NC(=O)CSc2ccc(-c3ccco3)nn2)c1	0.1	-5.8	-0.2	2.2	9.5	7.9
COc1ccc(S(=O)(=O)N2CCCCC2C)cc1 (centres undefined)	1.1	29.1*	0.1	-2.3	-3.4	2.4
CCN(CC)CCCN(C(=O)c1ccc(Br)cc1)c1nc(-c2ccc(OC)cc2)cs1	2.0	31.3*	0.2	29.5	-2.8	1.4
CN(C)CCNC(=O)c1cccc(-c2cnc3c(NC=O)cc(/C=C/c4ccccc4)cn23)c1	11.0	33.9*	-0.6	·	4.0	-0.8
CCc1csc(CCNC(=O)C2CCC(=O)N(CCc3cccc(F)c3)C2)n1 (centres undefined)	7.5	-1.3	-0.1	-3.9	28.3*	8.6
COc1ccc2nc3cc(Cl)ccc3c(Nc3cc(CN4CCCC4)c(O)c(CN4CCCC4)c3)c2n1	-1.5	47.0*	-0.8	·	4.8	2.0
C[C@@H]1CN([C@H](C)CO)C(=O)c2cccc(NS(C)(=O)=O)c2O[C@@H]1CN(C)S(=O)(=O)c1cn(C)cn1	·	0.1	-0.2	-1.0	8.4	-2.8
O=C(Oc1ccc2c(c1)OCO2)C12CC3CC(CC(C3)C1)C2	8.4	-7.5	0.1	0.8	0.0	4.4
CC(Nc1cccc2ccccc12)C(=O)N/N=C/c1ccccn1 (centres undefined)	-1.0	·	·	67.2*	·	·
C[C@@H]1CN([C@@H](C)CO)C(=O)c2cc(NS(=O)(=O)c3ccc(Cl)cc3)ccc2O[C@@H](C)CCCCO[C@H]1CN(C)C	·	-1.8	-0.1	7.2	-3.2	·
O=S(=O)(c1ccc(N2CCC(c3ccc(Cl)cc3)=N2)cc1)N(CCO)CCO	13.1	·	·	-59.8	-2.3	0.5
C[C@@H]1CN([C@@H](C)CO)C(=O)Cc2cc(N(C)C)ccc2O[C@@H]1CN(C)Cc1ccc(Cl)c(Cl)c1	·	43.3*	0.0	29.0	-0.9	·
O=C(Nc1cc(F)ccc1F)N[C@@H]1CC[C@@H](CCn2cc(C3CCCC3)nn2)O[C@H]1CO	·	-2.2	·	·	0.1	13.9
SMILES	PDI inh	AF4-AF9 inh	FGF22 binding	ARNT TACC3 PPI	ERp5 inh	FN deposit inh
O=C(NCc1ccccc1)c1ccc(-c2cn[nH]c2)c2ccoc12	-67.2	-1.0	-0.2	·	12.9	34.7*
CS(=O)(=O)c1sc(C#N)c2c1C(=O)CC(c1ccccc1)C2 (centres undefined)	-4.1	·	0.1	26.2	-1.9	37.1*
O=S(=O)(N[C@@H]1CC[C@@H](CCn2cc(-c3cccnc3)nn2)O[C@H]1CO)c1ccc(Cl)cc1	·	-1.0	0.1	-0.5	-3.6	6.7
CCc1ccc(NC(=O)CSc2nc3ccsc3c(=O)n2CCCCCC(=O)O)cc1	2.5	-2.2	43.5*	-3.7	3.0	-5.2
C[C@@H]1CN([C@@H](C)CO)C(=O)c2cccc(NC(=O)CCCCCC(=O)Nc3ccccc3N)c2O[C@H]1CN(C)C(=O)Nc1ccc(F)cc1	·	0.0	0.1	·	-2.0	·
COc1ccc(S(=O)(=O)N2CCCCC2c2cc(C(=O)Nc3ccc4c(c3)OCO4)no2)cc1 (centres undefined)	-3.8	1.8	-0.2	·	3.7	35.2*
Cc1csc(NC(=O)c2cccn2C)n1	1.7	·	·	1.9	·	·
Cc1ccc(S(=O)(=O)N2CCCOC2CNC(=O)C(=O)NCCCn2ccnc2)cc1 (centres undefined)	-0.2	0.9	-0.2	78.2*	6.9	-6.6
C[C@@H]1CN([C@H](C)CO)C(=O)c2cc(NC(=O)Cc3cn(C)c4ccccc34)ccc2O[C@@H]1CN(C)S(=O)(=O)c1ccc(F)cc1	·	-7.0	0.0	·	6.5	·
CC[C@H]1C/C=C\C[C@H](c2ccc(OC)cc2OC)NC(=O)[C@H](C)CC(=O)N1	·	·	·	·	·	-1.1
C[C@@H]1CN([C@@H](C)CO)C(=O)c2cc(NC(=O)Nc3cccc4ccccc34)ccc2O[C@@H](C)CCCCO[C@@H]1CN(C)CC1CCCCC1	·	-12.6	0.6	1.1	-3.9	·
O=C(O)c1ccccc1N/N=C/c1cc(Br)cc(Br)c1O	-0.2	30.1*	43.8*	17.3	6.4	8.3
O=C(C1CCCC1)N1CC(=O)N2[C@@H](CO)[C@@H](c3ccc(C#CC4CCCC4)cc3)[C@@H]2C1	·	3.2	·	·	1.3	·
CCC(=O)N1[C@H](C(=O)OC)[C@@H](CO)[C@@H]2Cn3c(ccc(/C=C/c4ccccc4)c3=O)[C@@H]21	·	-4.0	0.0	-9.8	8.9	·
